Results gathered from unrelated publications.
Target: SRSF protein kinase 1 (SRPK1, Homo sapiens, UniProt Q96SB4)

| Structure (SMILES) | test | setting | measurement | result |
| --- | --- | --- | --- | --- |
| Cc1nn(C)cc1-c1nc2c(N3CCN(Cc4ccc(Cl)cc4)CC3)c(Cl)cnc2[nH]1 | binding, competition with immobilised ligand | 1 µM | remaining binding | 7.8% |
| C#Cc1n[nH]c2c(-c3cn([C@@H](C)c4ccccn4)c(=O)[nH]c3=O)cc(F)cc12 | enzyme activity, inhibitor | 0.1 µM | inhibition | 3.3% |
| Cn1cc(-c2cc(F)cc(N3CCn4c(cc5c4CCCC5)C3=O)c2CO)cc(Nc2ccc(N3CCN(C4COC4)CC3)cn2)c1=O | enzyme activity, inhibitor | 0.1 µM | inhibition | 14% |
| CC(C)(C)c1cc(C=C(C#N)C#N)cc(Br)c1O | enzyme activity, inhibitor | 0.5 µM | remaining activity | 101% |
| Cn1cncc1[C@](O)(COc1ccc(C#N)cc1-c1ccc(OC(F)(F)F)cc1)c1ccc(C#N)cc1 | cell-free assay, competition with immobilised ligand | 1 µM | remaining binding | 70% |
| O=c1[nH]c2ccccc2n1C1CCN(Cc2ccc(-c3[nH]c4cc5ncnc5cc4nc3-c3ccccc3)cc2)CC1 | cell-free assay | 0.5 µM | remaining signal | 106% |
| Cn1cc(-c2cccc(N3CCc4c(sc5c4CC(C)(C)C5)C3=O)c2CO)cc(Nc2ccncn2)c1=O | enzyme activity, inhibitor | 1 µM | inhibition | 5% |
| COc1ncccc1-c1cnn2ccc(N3CCN(C(=O)OC(C)C)CC3)nc12 | binding, competition with immobilised ligand | 1 µM | remaining binding | 19% |
| C#Cc1n[nH]c2c(-c3cn([C@@H](C)c4ccccc4)c(=O)[nH]c3=O)cc(F)cc12 | enzyme activity, inhibitor | 0.1 µM | inhibition | 3.1% |
| COc1cc(Nc2ncc(F)c(Nc3ccc4c(n3)NC(=O)C(C)(C)O4)n2)cc(OC)c1OC | binding | 10 µM | inhibition | 87% |
